This is a sample that favours compounds with a hit; in the whole collection about 2.5% have one here.
rCAG binder: binders of r(CAG) RNA repeats, primary screen, biochemical, fluorescence. r(CAG) RNA repeat, TO-PRO-1 dye displacement fluorescence. hit rate 1.3% among 370,000. inhibition, % at 3 µM;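 active = inhibition above the plate cutoff, the mean of all test compounds on that plate plus 3 SD, cut at about 35% in these data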;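 note: higher means more dye released from RNA so lower well fluorescence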
SIAE primary: human SIAE inhibitors, primary screen, biochemical, fluorescence polarization, FP-Rh probe, 1536-well HTS. hit rate 0.69% among 370,000. AID 1053197, 2014. Sialate O-acetylesterase (Homo sapiens), Q9HAT2. inhibition, % at 9.66 µM. SIAE FP-Rh probe binding;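 active = inhibition above a cutoff: mean of compounds within the control limits plus 3 SD of those, cut at about 17% in these data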
Target sequence (Q9HAT2 whole entry, looked up): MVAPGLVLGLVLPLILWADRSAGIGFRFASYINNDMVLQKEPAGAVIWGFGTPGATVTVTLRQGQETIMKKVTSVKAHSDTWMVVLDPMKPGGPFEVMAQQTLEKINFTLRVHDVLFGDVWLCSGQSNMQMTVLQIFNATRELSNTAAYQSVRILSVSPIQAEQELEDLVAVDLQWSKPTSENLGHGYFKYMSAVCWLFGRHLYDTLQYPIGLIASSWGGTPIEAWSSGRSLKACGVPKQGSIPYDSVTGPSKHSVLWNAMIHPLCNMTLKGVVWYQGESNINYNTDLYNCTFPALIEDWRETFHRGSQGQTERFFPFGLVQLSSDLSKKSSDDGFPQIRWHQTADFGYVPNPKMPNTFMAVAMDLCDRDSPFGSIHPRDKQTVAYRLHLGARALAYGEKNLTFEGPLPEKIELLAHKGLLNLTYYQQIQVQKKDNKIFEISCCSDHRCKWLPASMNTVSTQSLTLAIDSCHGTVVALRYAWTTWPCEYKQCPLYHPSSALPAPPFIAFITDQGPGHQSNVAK
TCR-CD3 inh: inhibitors of human TCR-CD3 interaction, primary screen, biochemical, fluorescence, TAMRA-labeled TCR probe; T-cell receptor (TCR); inhibition, % at 9.4 µM; hit rate 0.37% among 360,000; in the data active = inhibition above about 19%;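 note: recombinant mutant TCR 2C K166C tagged with TAMRA read by polarization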
ABHD4 inh: ABHD4 inhibitors, primary screen, biochemical, fluorescence polarization, mouse; (Lyso)-N-acylphosphatidylethanolamine lipase (Mus musculus), Q8VD66; purified mABHD4, FP-Rh probe fluorescence polarization; inhibition, % at 8.92 µM; hit rate 0.54% among 370,000;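 active = inhibition exceeding the mean over every tested compound plus 3 SD, cut at about 30% in these data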
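Assay system: wild-type mouse ABHD4 protein; compound: single nominal dose of 8.92 µM, 0.89% DMSO final; schedule: 45 min + 60 min at 25 °C; measured by: FP readout, ex 525 nm / em 598 nm; evaluation: % inhibition of FP-Rh probe binding versus controls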
HTRA1 inhibitor: HTRA1 serine protease inhibitors, primary screen, biochemical, fluorescence polarization, HTS; recombinant HTRA1, FP-rhodamine activity-based probe; Q92743; AID 504803, 2011; hit rate 0.5% among 340,000; inhibition, % at 5.96 µM; in the data active = inhibition above about 36%
rCAG binder conf: small molecules binding CAG repeat RNA – biochemical, fluorescence, confirmation; shares compounds with rCAG binder; r(CAG) RNA repeat, TO-PRO-1 dye displacement fluorescence; inhibition, % at 3 µM; hit rate 70% among 4,300; AID 652065, 2013;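 active = inhibition above a per-plate cutoff, the mean inhibition of sample wells plus 3 SD, cut at about 35% in these data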;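 note: loss of TO-PRO-1 fluorescence as compound displaces dye from 1x1 AA loop RNA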
dCAG dye counter: displacement of TO-PRO-1 from CAG DNA duplex, counter-screen for rCAG RNA repeat binder project, biochemical, fluorescence, TO-PRO-1 dye, d(CAG) DNA oligo; shares compounds with rCAG binder; d(CAG) DNA oligo TO-PRO-1 dye displacement; inhibition, % at 3 µM; hit rate 94% among 4,300; AID 652068, 2013;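 active = inhibition above its plate's cutoff, the mean test-well inhibition plus 3 SD, cut at about 4.8% in these data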;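 note: hits displace the dye from DNA and so lower well fluorescence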
DNA CAG DR: inhibitors of DNA CAG/GTC TO-PRO-1 complex, dose response, counter-screen for rCAG RNA repeat binder project, biochemical, fluorescence, TO-PRO-1 dye; shares compounds with rCAG binder; DNA CAG/GTC duplex TO-PRO-1 dye displacement fluorescence; IC50, µM; hit rate 20% among 250; AID 686960, 2013; in the data active = IC50 below about 10 µM
Hits are given with their value; 0 = inactive; - = no result given.

SMILES | rCAG binder | SIAE primary | TCR-CD3 inh | ABHD4 inh | HTRA1 inhibitor | rCAG binder conf | dCAG dye counter | others
O=C1CSc2ccc(C(=O)Nc3cccc(S(=O)(=O)Nc4ccc(Br)cc4)c3)cc2N1 | 39.1 | 0 | 0 | 0 | 0 | 45.3 | 15.3
C/C(CC(=O)Nc1ccc(Cl)c(C(F)(F)F)c1)=N\NC(=O)c1ccccc1O | 53.1 | 0 | 0 | 0 | 0 | 0 | 0
Cc1ccc(C(=O)NNC(=S)NC(=O)c2ccco2)cc1 | 0 | 0 | 0 | 0 | 0 | - | -
Cc1cc(C)nc(NS(=O)(=O)c2ccc(NC(=O)C3(c4ccc([N+](=O)[O-])cc4)CCCC3)cc2)n1 | 39.8 | 0 | 0 | 0 | 0 | 0 | 9.0
Cn1nnnc1SCc1ccccc1[N+](=O)[O-] | 0 | 0 | 0 | 0 | 0 | - | -
Cc1cc(C)cc(NC(=O)CSc2ncc(S(=O)(=O)c3ccccc3)c(=O)[nH]2)c1 | 60.9 | 0 | 0 | 0 | - | 46.5 | 15.2
Fc1cccc(F)c1/C=N/Nc1ccccn1 | 0 | 0 | 0 | 0 | 0 | - | -
CCOC(=O)C1=CCC(c2ccco2)N(S(=O)(=O)c2ccc(C)cc2)C1 (stereo unspecified) | 0 | 0 | 0 | 0 | - | - | -
C[C@@H]1[C@H](O)[C@@H](C)/C=C/C=C/C=C/C=C/C=C/C=C/C=C/[C@H](OC2O[C@H](C)[C@@H](O)[C@H](N)[C@@H]2O)C[C@@H]2O[C@](O)(C[C@@H](O)C[C@@H](O)[C@H](O)CC[C@@H](O)C[C@@H](O)CC(=O)O[C@H]1C)C[C@H](O)[C@H]2C(=O)O (stereo partly specified) | 41 | 0 | - | 0 | - | 44 | 14 | DNA CAG DR=0
CC1CCCCC1NS(=O)(=O)CCNC(=O)c1ccccc1 (stereo unspecified) | 0 | 0 | 0 | 0 | 0 | - | -
O=C1N/C(=N\S(=O)(=O)Cc2ccccc2)S/C1=C/c1cccc([N+](=O)[O-])c1 | 81.4 | 0 | 0 | 0 | 0 | 68.8 | 28.4
Oc1ccc(C2Nc3cccc4cccc(c34)N2)c(O)c1 | 75 | 20 | 0 | 0 | 42 | 64 | 44
C/C(=N\N=C(/N)SC1CC(=O)N(c2ccc(Cl)c(Cl)c2)C1=O)c1cccs1 (stereo unspecified) | 0 | 0 | 0 | 0 | 0 | - | -
Cc1cc(C(=O)OCC(=O)NC2CCS(=O)(=O)C2)c2ccccc2n1 (stereo unspecified) | 0 | 0 | 0 | 0 | 0 | - | -
COc1ccc(-n2c(SCC(=O)Nc3ccc(S(=O)(=O)Nc4cc(C)nc(C)n4)cc3)nnc2-c2ccco2)cc1 | 0 | 0 | - | 0 | - | - | -
FC(F)(F)c1ccc(C2Nc3cccc4cccc(c34)N2)cc1 | 0 | 0 | 0 | 0 | 0 | - | -
CCCCC1CCC(C(=O)N(CC(C)C)c2c(N)n(Cc3ccccc3)c(=O)[nH]c2=O)CC1 (stereo unspecified) | 0 | 0 | 0 | 0 | - | - | -
FC(F)(F)c1nnc2c(Sc3ccccc3)nc3ccc(Cl)cc3n12 | 0 | 0 | 0 | 0 | 0 | - | -
COc1cccc(/C=N/NC(=O)c2oc3nc(-c4ccccc4)cc(-c4ccco4)c3c2N)c1 | 0 | 0 | 0 | 0 | 0 | - | -
CN(c1ccccc1)S(=O)(=O)c1cccc(C(=O)Nc2nccs2)c1 | 0 | 0 | 0 | 0 | 0 | - | -
N=c1c2cn[nH]c2nc(SCC(=O)c2ccc(Br)cc2)n1-c1ccc(Br)cc1 | 0 | 0 | 0 | 0 | 0 | - | -
CN(C)S(=O)(=O)c1cccc(-c2nn(-c3ccccc3)cc2/C=C(\C#N)c2nc3ccccc3[nH]2)c1 | 0 | 0 | 0 | 0 | 0 | - | -
CC(=O)c1ccc(NC(=O)Nc2ccc3c(c2)N(C)C(=O)CS3)cc1 | 0 | 0 | 0 | 0 | 0 | - | -
O=C(CC1Sc2ccccc2NC1=O)NNc1ccc(Cl)cc1Cl (stereo unspecified) | 0 | 0 | 0 | 0 | 0 | - | -
COc1ccc(-n2c(SCC(=O)Nc3ccc(S(=O)(=O)Nc4nccs4)cc3)nnc2-c2ccccc2)cc1 | 78 | 0 | - | 0 | - | 72 | 37
SMILES | rCAG binder | SIAE primary | TCR-CD3 inh | ABHD4 inh | HTRA1 inhibitor | rCAG binder conf | dCAG dye counter | others
Cc1cc(O)c(C(C)C)cc1N=Nc1ccccc1C(=O)O | 0 | 0 | 0 | 0 | 0 | - | -
CC(=O)N1c2ccc(S(=O)(=O)NCC3CCC(C(=O)N4CCCCC4)CC3)cc2CC1C (stereo unspecified) | 0 | 0 | 0 | 0 | 0 | - | -
C=CCNc1nc2ccccc2nc1NS(=O)(=O)c1ccc(Br)cc1 | 48.8 | 0 | 0 | 0 | 0 | 41.8 | 9.8
COc1ccc(NC(=O)c2ccccc2NC(=O)c2ccccc2)cc1 | 0 | 0 | 0 | 0 | 0 | - | -
O=C(O)/C(=C\c1cccc([N+](=O)[O-])c1)c1ccc(S(=O)(=O)N2CCCCC2)s1 | 37.6 | 0 | 0 | 0 | 0 | 44.1 | 14.2
N=C1/C(=C\c2ccc(SCc3ccco3)o2)C(=O)N=C2SC=NN12 | 41.1 | 0 | 0 | 0 | 0 | 0 | 8.4
COc1ccc2c(c1)c(=O)oc1cc(OC(C(=O)O)c3ccccc3)ccc12 (stereo unspecified) | 52.3 | 0 | 0 | 0 | 0 | 40.7 | 10.1
O=C(Nc1ccccc1)c1cc(-n2cnnc2)ccc1Cl | 0 | 0 | 0 | 0 | 0 | - | -
CC1CN(S(=O)(=O)c2ccc(NC(=O)c3cc(-c4ccccc4O)n[nH]3)cc2)CC(C)O1 (stereo unspecified) | 37 | 0 | 0 | 0 | 0 | 0 | 14
COc1cccc(C(c2c(C)[nH]n(-c3ccccc3)c2=O)c2c(C)[nH]n(-c3ccccc3)c2=O)c1OC | 54 | 0 | 0 | 0 | 0 | 42 | 14
C/C(=N\N=C(/N)SC1CC(=O)N(c2ccccc2)C1=O)c1cccs1 (stereo unspecified) | 41.6 | 0 | 0 | 0 | 0 | 35.1 | 8.3
CC(C)n1c(CNC(=O)c2ccccc2F)nnc1SCC(=O)NC1CCCCC1 | 46 | 0 | 0 | 0 | 0 | 0 | 18
COC(=O)[C@@H]1C[C@@]2(O)[C@H](O)[C@H](O)[C@H](O)C[C@H]2N1C/C=C/c1ccccc1 | 0 | 0 | 0 | 0 | 0 | - | -
CCOC(=O)c1c(C)[nH]c(C(=O)CSc2nnnn2-c2ccc(C)cc2)c1C | 0 | 0 | 0 | 0 | 0 | - | -
CCOc1ccccc1N(CC(=O)Nc1ccc(OC)c(OC)c1)S(=O)(=O)c1ccccc1 | 0 | 0 | 0 | 0 | 0 | - | -
COc1cccc(-c2ccc3c(c2)N(Cc2cccc(F)c2)C(=O)C(C)S3)c1 (stereo unspecified) | 0 | 0 | 0 | 0 | - | - | -
COC(=O)c1sccc1NC(=O)CSc1ccccc1NS(=O)(=O)c1ccc(Br)cc1 | 45.5 | 0 | 0 | 0 | 0 | 50.4 | 14.9
CC(C)(C)c1ccc(C(=O)NC(CC(=O)O)c2ccc(OC3CCCC3)cc2)cc1 (stereo unspecified) | 39 | 0 | 0 | 0 | 0 | 43 | 8.0
Cc1cccc(NC(=O)CN2C(=O)N/C(=C\c3ccc(-c4cccc(C(=O)O)c4)o3)C2=O)c1 | 68.6 | 0 | 0 | 0 | 0 | 73.3 | 37.0
N#C/C(=N\Nc1ccc(S(=O)(=O)N2CCc3ccccc32)cc1)C(N)=S | 84.8 | 0 | 0 | 0 | 0 | 61.7 | 26.7
CCNC(=S)NNC(=O)c1cc(-c2cccnc2)nc2ccccc12 | 0 | 0 | 0 | 0 | 0 | - | -
